Laboratory results reported in ChEMBL document CHEMBL1157134, “Liposomal formulation of retinoids designed for enzyme triggered release” (J Med Chem, 2010).

Key:
COLO 205 = test: Cytotoxicity against human COLO205 cells after 48 hrs by MTT assay; assay type: functional, cell-based; details: COLO 205, 48 h
Outline: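 Colo205 cells grown in RPMI 1640 with 10% fetal calf serum and 1% Pen-Strep at 5% CO₂, seeded at 2 × 10⁴ cells/well 24 h before treatment. Dosing used conditioned medium carrying about 100 ng/mL sPLA₂ IIA. Exposure was 24 h, then a wash and 48 h in complete medium before MTT. Reported as mean ± SD, n = 3 or more.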

HT-29 [1] = test: Cytotoxicity against human HT-29 cells after 48 hrs by MTT assay; assay type: functional, cell-based; details: HT-29, 48 h
Outline: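 HT-29 cells grown in McCoy's 5A with 10% fetal calf serum and 1% Pen-Strep, seeded at 1 × 10⁴ cells/well 24 h before dosing. Tested with or without snake (Agkistrodon piscivorus piscivorus) venom sPLA₂ at 5 nM final. Exposure was 24 h, then a wash and 48 h in complete medium before MTT viability. Mean ± SD, n = 3 or more.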

HT-29 [2] = test: Cytotoxicity against human HT-29 cells after 48 hrs by MTT assay in presence of Agkistrodon piscivorus piscivorus venom sPLA2; assay type: functional, cell-based; details: HT-29, 48 h
Outline: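 HT-29 cells (McCoy's 5A, 10% fetal calf serum) plated at 1 × 10⁴ cells/well 24 h before dosing. Liposomal prodrugs diluted in PBS, lipid concentration set by phosphorus analysis; snake venom sPLA₂ added to a final 5 nM. Cells exposed for 24 h, washed, then kept in complete medium another 48 h. Viability read by MTT, mean ± SD, n ≥ 3.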

[3] = Cytotoxicity against human MT3 cells after 48 hrs by MTT assay; assay type: functional, cell-based; details: MT-3, 48 h
Outline: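 MT-3 breast cancer cells grown in RPMI 1640 with 10% fetal calf serum and 1% Pen-Strep at 5% CO₂, plated at 1 × 10⁴ cells/well 24 h ahead. Retinoids were given in DMSO/water, final DMSO ≤0.5%. Exposure was 24 h, then a wash and 48 h in complete medium before MTT. Mean ± SD, n = 3.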

[4] = Inhibition of sPLA2 from Naja mossambica mossambica by fluorescence technique
[5] = Stability assessed as compound degradation after 48 hrs by MALDI-TOF MS analysis in presence of Naja mossambica mossambica venom sPLA2; assay type: ADME
Outline: (§1)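 Incubated with purified snake venom sPLA₂ at 37 °C, stirred and shielded from light, for 48 h. Extracts mixed with DHB matrix (DPPG included) and analysed by MALDI-TOF MS for remaining prodrug.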

[6] = Stability assessed as compound degradation after 48 hrs by MALDI-TOF MS analysis in presence of Agkistrodon piscivorus piscivorus venom sPLA2; assay type: ADME; outline: as §1

Row | SMILES | IC50 (COLO 205) | IC50 (HT-29 [1]) | IC50 (HT-29 [2]) | IC50 [3] | IC50 [4] | Ki [4] | Stability [5] | Stability [6]
1 | CCCCCCCCCCCCCCCCCCOC[C@H](COP(=O)(O)OC[C@H](O)CO)OC(=O)CCCCCCCCCCCCCCCCC | 33 µM | > 200 µM | 9 µM |  |  |  |  | 
2 | CCCCCCCCCCCCCCCCCC(=O)OC[C@H](COP(=O)(O)OC[C@H](O)CO)OC(=O)CCCCCCCCCCCCCCCCC | 54 µM | > 200 µM | 25 µM |  |  |  |  | 
3 | CCCCCCCCc1ccc(-c2ccc(C(=O)OCCCCCC(=O)O)cc2)cc1 | 127 µM | > 200 µM |  | 14 µM |  |  |  | 
4 | CCCCCCCCCCCCCCCCCC(=O)OC[C@@H](O)COP(=O)(O)OCC(O)CO (some centres not stated) | 22 µM | 7 µM |  |  |  |  |  | 
5 | CC1=C(/C=C/C(C)=C/C=C/C(C)=C/C(=O)OCCCCCC(=O)O)C(C)(C)CCC1 | 17 µM | 3.6 µM |  | 17 µM | 8 µM | 6 µM |  | 
6 | CCCCCCCCCCCCCCCCCCOC[C@@H](O)COP(=O)(O)OC[C@@H](O)CO | 25 µM | 11 µM |  |  |  |  |  | 
7 | CCCCCCCCCCCCCCCCCC(=O)OC[C@H](COP(=O)([O-])OC[C@@H](O)CO)OC(=O)CCCCCOC(=O)c1ccc(-c2ccc(CCCCCCCC)cc2)cc1.[Na+] | 19 µM | > 200 µM | 8 µM |  |  |  | Unstable | Unstable
8 | CCCCCCCCCCCCCCCCCCOC[C@H](COP(=O)([O-])OC[C@@H](O)CO)OC(=O)CCCCCOC(=O)c1ccc(-c2ccc(CCCCCCCC)cc2)cc1.[Na+] | 7 µM | > 200 µM | 3 µM |  |  |  | Unstable | Unstable
9 | CCCCCCCCCCCCCCCCCC(=O)OC[C@H](COP(=O)([O-])OC[C@@H](O)CO)OC(=O)CCCCCOC(=O)/C=C(C)/C=C/C=C(C)/C=C/C1=C(C)CCCC1(C)C.[Na+] | 12 µM | > 200 µM | 6 µM |  |  |  | Unstable | Unstable
10 | CCCCCCCCCCCCCCCCCCOC[C@H](COP(=O)([O-])OC[C@@H](O)CO)OC(=O)CCCCCOC(=O)/C=C(C)/C=C/C=C(C)/C=C/C1=C(C)CCCC1(C)C.[Na+] | 16 µM | > 200 µM | 7 µM |  |  |  |  | Unstable
11 | CCCCCCCCc1ccc(-c2ccc(C(=O)O)cc2)cc1 | > 200 µM | > 200 µM |  | 51 µM |  |  |  | 
12 | CCCCCCCCCCCCCCCCCC(=O)O [STEARIC ACID] | > 200 µM | > 200 µM |  |  |  |  |  | 
13 | CC1=C(/C=C/C(C)=C/C=C/C(C)=C/C(=O)O)C(C)(C)CCC1 [TRETINOIN] | 37 µM | 4.3 µM |  | 30 µM | 15 µM | 11 µM |  | 
